Assay outcomes: PubChem, several laboratories
p97 ATPase inh – inhibitors of human p97 ATPase, primary screen, biochemical | AID 1481, 2009 | Transitional endoplasmic reticulum ATPase (Homo sapiens), P55072 | 0.42% of 220,000 active | inhibition, % at 8 µM | recombinant p97 ATPase, Kinase-Glo ATP luminescence, 3 h; in the data active means inhibition above about 15%;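 further: 0% = DMSO vehicle and 100% = wells lacking enzyme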
PKD1 inh – inhibitors of human PKD1 kinase, biochemical, fluorescence polarization | 0.056% of 200,000 active | PKD1 kinase fluorescence polarization assay | inhibition, % (concentration not given with the values); in the data active means inhibition above about 50%
PP5 inh – PP5 phosphatase inhibitors, primary screen, biochemical, fluorescence | Serine/threonine-protein phosphatase 5 (Homo sapiens), P53041 | purified PP5c, OMFP substrate fluorescence | inhibition, % at 6.7 µM | 0.18% of 320,000 active | AID 1987, 2009;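 active means inhibition above the campaign's mean inhibition across all tested compounds plus 3 SD, cut at about 9.5% in these data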;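 further: 0% = DMSO only and 100% = 100 µM cantharidin control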
PP1 inh – PP1-alpha phosphatase inhibitors, primary screen, counter-screen for PP5 inhibitor project, biochemical, fluorescence, OMFP substrate, single point; Serine/threonine-protein phosphatase PP1-alpha catalytic subunit (Homo sapiens), P62136; purified PP1alpha; inhibition, % at 6.7 µM; 0.9% of 320,000 active;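 active means inhibition above the mean inhibition of all tested compounds plus 3 SD, computed separately for each screening campaign, cut at about 15% in these data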
RBBP9 inhibitor – human RBBP9 inhibitors, primary screen, biochemical, fluorescence polarization, FP-Rh probe, HTS; Serine hydrolase RBBP9 (Homo sapiens), O75884; recombinant RBBP9; inhibition, % at 7.94 µM; 0.2% of 220,000 active; AID 1515, 2009;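 active means inhibition above the campaign mean of all tested compounds plus 3 SD, cut at about 14% in these data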;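 further: plate controls were DMSO wells with RBBP9 for no effect and wells lacking RBBP9 protein for full effect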
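Measured by – fluorescence polarization · Test system – RBBP9 protein · Input – 2.5 µM RBBP9 dispensing solution, before mixing · Measure – percent inhibition from mP, scaled between DMSO and no-protein wells · Benchmarks – DMSO-treated enzyme wells and wells lacking RBBP9 · Times – preincubation 30 min plus labeling 45 min at 25 °C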
Hsp70 act – Hsp70 transcriptional activators, primary screen, cell-based, HeLa, Hsp70 promoter luciferase, luminescence, 10 µM. HeLa Hsp70 promoter luciferase reporter; scaled: vehicle 0, proteasome-inhibitor control 100%. activation, % at 10 µM. 0.04% of 200,000 active. AID 1203, 2008;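 active means activation above the mean across all tested compounds plus 3 SD, cutoff set per campaign, cut at about 5.5% in these data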;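 further: 100% = MG132 at 30 µM as the positive control and 0% = DMSO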
PP1 inh confirm – PP1 phosphatase inhibitors, confirmation, biochemical, fluorescence, OMFP substrate, triplicate; shares compounds with PP1 inh; purified PP1alpha; inhibition, % at 6.7 µM; 52% of 1,900 active; AID 2358, 2010;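 active means mean PP1 inhibition above a set limit taken from the earlier primary screen, cut at about 15% in these data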
PP5 counter – PP5 phosphatase inhibition by PP1 hits, confirmation, counter-screen for PP1 inhibitor project, biochemical, fluorescence, triplicate | shares compounds with PP1 inh | purified PP5c, OMFP fluorescence | inhibition, % at 6.7 µM | 4% of 1,900 active;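 active means mean PP5 inhibition over triplicate wells above about 9.5% taken from the earlier PP1 screen, limit read from the data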
An asterisk follows results filed as active; · = not tested or not shown. Compounds with a hit are over-represented: about 1.5% of the library has one in this group of screens.

SMILES	p97 ATPase inh	PKD1 inh	PP5 inh	PP1 inh	RBBP9 inhibitor	Hsp70 act	PP1 inh confirm	PP5 counter
COC(=O)/C(C#N)=C/c1cc(C)sc1C	-8	·	-2	-2	-9	·	·	·
C=Cn1cc[n+](CC(=O)c2ccc(-c3ccccc3)cc2)c1	·	·	2	22*	·	·	-2	0
Cc1ccc(NC(=O)/C(=C/c2cccc([N+](=O)[O-])c2)NC(=O)C2CCCCC2)cc1	1	-1	1	5	-4	0	·	·
CC(C)(C)NC(=O)C(c1cccnc1)N(C(=O)c1ccc(Cl)nc1)C1CCCC1 (stereo unspecified)	2	0	1	-3	-10	0	·	·
COc1ccc(NC(=O)c2ccc(CNc3c(NC4CCCCC4)c(=O)c3=O)cc2)c(OC)c1	-7	-12	1	21*	-4	0	19*	-1
Cn1c(O)c(/C=N/NC(=O)c2cc3ccccc3cc2O)c2ccccc21	·	·	3	22*	·	·	16*	-3
O=C(Nc1nnc(-c2ccc3c(c2)CCCC3)o1)c1ccccc1	-10	13	0	23*	-6	0	28*	0
Cn1c(=O)c2c(nc(NN=C3CCCCC3)n2C)n(C)c1=O	-4	-1	2	-1	-5	0	·	·
O=C(Nc1ccc(S(=O)(=O)Nc2nccs2)cc1)c1ccc(F)cc1	·	·	2	-1	·	·	·	·
O=C(NNC(=S)Nc1ccc(Cl)c(Cl)c1)c1ccccn1	0	-2	-1	21*	-6	0	24*	1
Cc1cc(C(=O)COC(=O)c2ccc[nH]c2=O)c(C)n1-c1ccccc1F	-5	·	0	3	-9	·	·	·
Cc1cc(C(=O)NN=C2CCCC2)c2ccccc2n1	·	·	-2	-3	·	·	·	·
O=C(Nc1nnc(-c2ccc3c(c2)CCCC3)o1)c1ccccc1Cl	2	12	3	25*	2	0	25*	2
COc1cccc(NC(=O)c2cc(-c3ccco3)nc3ccccc23)c1	·	·	0	18*	·	·	3	0
O=C(O)C(Cc1ccccc1)N1C(=O)/C(=C/c2ccccc2)SC1=S (stereo unspecified)	3	-3	-2	1	-1	0	·	·
CCC(=O)NC(c1ccco1)c1cc(Cl)c2cccnc2c1O (stereo unspecified)	4	7	2	5	-9	0	·	·
COC(=O)c1ccc(Nc2ccc3nonc3c2[N+](=O)[O-])cc1	·	·	2	-1	·	·	·	·
CC(=O)c1ccc(S(=O)(=O)Nc2ccc(C(=O)N(C)CC(=O)Nc3cccc(C)c3C)cc2)cc1	·	·	2	0	·	·	·	·
CC1(C)CC(=O)C(C(=O)Cc2ccccc2[N+](=O)[O-])C(=O)C1	6	-7	2	2	-7	0	·	·
O=C1CNC(=S)N1c1nc2ccccc2s1	7	·	-2	25*	-7	·	-1	-4
COc1cc(CNC(C)C)c(Br)cc1OC1CCCC1	0	4	2	-6	1	0	·	·
CCOC(=O)C1=C(O)C(=O)N(c2ccc(S(N)(=O)=O)cc2)C1c1ccc(Br)cc1 (stereo unspecified)	9	·	2	21*	-4	·	7	-7
O=c1[nH]c(NNC(=S)NC2CCCCC2)nc2c1C1(CCCC1)Cc1ccccc1-2	-3	·	1	19*	-4	·	0	-3
CCOC(=O)c1cc(C#N)c(C)nc1N(CC)CC	0	·	0	-3	-2	·	·	·
O=C(/C=C/c1cn(-c2ccccc2)nc1-c1ccccc1)Nc1ccc(C(=O)O)cc1	1	-4	4	19*	-25	0	9	4
SMILES	p97 ATPase inh	PKD1 inh	PP5 inh	PP1 inh	RBBP9 inhibitor	Hsp70 act	PP1 inh confirm	PP5 counter
CCc1ccc(S(=O)(=O)/N=C2\C=C(Nc3ccc(C(=O)O)cc3)C(=O)c3ccccc32)cc1	·	·	11*	15*	·	·	16*	44*
COc1ccccc1N1CCN(C(=O)c2ccc3nc(-c4ccco4)c(-c4ccco4)nc3c2)CC1	-8	0	6	4	-1	-1	·	·
COc1cccc2c(=O)c3cccc(N)c3[nH]c12	10	-1	1	20*	2	0	19*	13*
CCOC(=O)c1cc(=O)n2[nH]c(-c3ccc(C)cc3)cc2n1	-3	22	4	4	-7	0	·	·
N#Cc1ccccc1NC(=O)COC(=O)/C=C/c1cn(-c2ccccc2)nc1-c1ccc(Cl)cc1	-1	1	·	·	-6	0	·	·
CCN(CC)S(=O)(=O)c1ccc(C)c(NC(=O)CN2C(=O)NC3(CCCC3)C2=O)c1	·	·	0	0	·	·	·	·
COc1ccc(C(=O)Nc2ccc(C3CC3(Cl)Cl)cc2)cc1 (stereo unspecified)	1	9	-9	-2	-8	1	·	·
CC(NC(=O)C1CCN(S(=O)(=O)c2cccc3nonc23)CC1)c1ccccc1 (stereo unspecified)	·	·	2	2	·	·	·	·
CCCC(=O)NC(c1cccs1)c1cc([N+](=O)[O-])c2cccnc2c1O (stereo unspecified)	3	-10	3	18*	-5	0	16*	6
CCCCCCCCCCCC1=C(O)C(=O)C=C(O)C1=O	·	·	2	46*	·	·	35*	-7
O=C(CN1C(=O)NC2(CCCC2)C1=O)N1CCN(c2ccccc2O)CC1	·	·	-1	18*	·	·	-6	-3
O=C(Nc1nnc(-c2ccc(F)cc2)o1)c1cccc([N+](=O)[O-])c1	2	-6	1	19*	-3	0	16*	3
Cc1ccc(NC(=O)/C(=C\c2cccc([N+](=O)[O-])c2)NC(=O)c2cccs2)cc1	2	-2	-3	24*	-4	0	18*	-4
CCCN1CCN(c2ncnc3c2nnn3Cc2ccccc2)CC1	0	-8	1	1	-4	0	·	·
